# ChEMBL document CHEMBL1140848, “Redox-active dinitrodiphenylthioethers against Leishmania: synthesis, structure-activity relationships and mechanism of action studies” (Bioorg Med Chem, 2009)
# The source made the active and inactive calls. The calls are words filed in the database; no cut-off is given here.
# How the values were obtained:
# Leishmania donovani [1] = test: Antileishmanial activity against Leishmania donovani MHOM/SD/62/1S-CL2D axenic amastigotes after 3 days by tetrazolium dye based colorimetric assay; assay type: functional, organism-based; details: 72 h
# How it was run: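 Axenic amastigotes adapted from promastigotes and kept in amastigote medium at 37 °C. 6 × 10^4 cells per well, 2-fold compound dilutions, 3 days at 37 °C in 5% CO2. Growth read as tetrazolium (CellTiter) absorbance at 490 nm several hours after dye addition. IC50 from a four-parameter dose-response fit. Three or more separate experiments.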
# Leishmania amazonensis = test: Antileishmanial activity against beta-lactamase transfected Leishmania amazonensis in CD1 mouse macrophages assessed as infected macrophages after 72 hrs; assay type: functional, organism-based
# How it was run: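 Starch-elicited peritoneal macrophages from CD-1 mice were plated at 1 × 10^6 cells/ml and adhered overnight. They were infected overnight at 34 °C with β-lactamase-expressing L. amazonensis (5 × 10^6 cells/ml) and washed. Twofold compound dilutions were applied for 72 h at 34 °C. Cells were lysed in 0.1% Triton X-100 with 100 µM nitrocefin for 4 h at 37 °C and read at A490. IC50 by four-parameter fit.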
# [2] = Cytotoxicity against CD1 mouse macrophages assessed as infected macrophages at 3.1 uM after 72 hrs; assay type: cell-based; details: macrophage
# Vero = test: Cytotoxicity against african green monkey Vero cells after 3 days by tetrazolium dye based colorimetric assay; assay type: cell-based; details: Chlorocebus sabaeus, 72 h
# How it was run: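 Vero cells were grown in alpha-MEM with 10% HI-FBS. 1 × 10^3 cells per well received 2-fold compound dilutions for 3 days at 37 °C, 5% CO2. Growth was read as tetrazolium (CellTiter) absorbance at 490 nm. IC50 by four-parameter dose-response fit.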
# Leishmania donovani [3] = test: Reduction of parasitemia in Leishmania donovani infected BALB/c mouse at 3 mg/kg/day, ip for 5 days relative to control; assay type: functional; design: scale not given: the % may be the effect or the level left; details: route intraperitoneal
# How it was run: (§1)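 Infected BALB/c mice were dosed i.p. once daily for 5 days, starting 7 days post-infection. Vehicles were 10% DMSO/70% cremophor-ethanol (3:1)/20% PBS, or PBS for miltefosine. On day 14, Giemsa-stained liver smears were scored as amastigotes per 1000 liver cells × liver weight (mg) and compared with vehicle controls. 4–5 mice per group, SD.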
# [4] = Cytotoxicity against CD1 mouse macrophages at 6.3 uM after 72 hrs; assay type: cell-based; details: macrophage
# [5] = Cytotoxicity against CD1 mouse macrophages at 13 uM after 72 hrs; assay type: cell-based; details: macrophage
# Leishmania donovani [6] = test: Antileishmanial activity against Leishmania donovani promastigotes assessed as induction of ROS production in by flow cytometric detection at 0.1 uM after 24 hrs; assay type: functional, organism-based
# How it was run: (§2)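 Log-phase promastigotes were loaded with 10 µg/ml CM-H2DCFDA in FBS-free medium for 60 min at 25 °C. They were then resuspended at 1 × 10^6 cells/ml and exposed to compounds in 1% DMSO for 24 h. Fluorescence was read by flow cytometry on 10,000 cells and normalized to vehicle controls (=1.0). H2O2 250 µM served as positive control. Three experiments, SEM.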
# Leishmania donovani [7] = test: Antileishmanial activity against Leishmania donovani promastigotes assessed as induction of ROS production in by flow cytometric detection at 1 uM after 24 hrs; assay type: functional, organism-based; how it was run: as §2
# Leishmania donovani [8] = test: Antileishmanial activity against Leishmania donovani promastigotes assessed as induction of ROS production in by flow cytometric detection at 100 uM after 24 hrs; assay type: functional, organism-based; how it was run: as §2
# Leishmania donovani [9] = test: Antiparasitic activity against Leishmania donovani promastigotes assessed as reduction of membrane potential by rhodamine 123 assay; assay type: functional
# How it was run: (§3)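 Promastigotes at 1 × 10^6 cells/ml were exposed to compounds in 1% DMSO for 24 h, at 10 µM and above. FCCP 100 µM for 2 h served as positive control. Cells were then stained with 1 µM rhodamine 123 for 1 h and read by flow cytometry. Results are % fluorescence reduction against vehicle controls. Three experiments, SEM.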
# Leishmania donovani [10] = test: Reduction of parasitemia in Leishmania donovani LV82 promastigotes infected BALB/c mouse at 50 mg/kg/day, ip for 5 days relative to control; assay type: functional; design: scale not given: the % may be the effect or the level left; details: route intraperitoneal
# [11] = Lipophilicity, log P of the compound; assay type: physicochemical; details: octanol/water
# How it was run: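 clogP was calculated with the ChemAxon/Marvin program.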
# Leishmania donovani [12] = test: Reduction of parasitemia in Leishmania donovani LV82 promastigotes infected BALB/c mouse at 25 mg/kg/day, ip for 5 days relative to control; assay type: functional; design: scale not given: the % may be the effect or the level left; details: route intraperitoneal; how it was run: as §1
# Leishmania donovani [13] = test: Antileishmanial activity against Leishmania donovani promastigotes assessed as induction of ROS production in by flow cytometric detection at 10 uM after 24 hrs; assay type: functional, organism-based; how it was run: as §2
# Leishmania donovani [14] = test: Antiparasitic activity against Leishmania donovani promastigotes assessed as reduction of membrane potential 10 uM by rhodamine 123 assay; assay type: functional; design: scale not given: the % may be the effect or the level left; how it was run: as §3
IC50 (Leishmania donovani [1]) [µM],IC50 (Leishmania amazonensis) [µM],SMILES,IC50 (Vero) [µM],other results
0.4,2.6,O=[N+]([O-])c1cc(C(F)(F)F)cc([N+](=O)[O-])c1Sc1ccc(Cl)cc1Cl,4.3,Activity [2]: Toxic
–,–,CCCCCCCCCCCCCCCCOP(=O)([O-])OCC[N+](C)(C)C [MILTEFOSINE],–,Activity (Leishmania donovani [3]): 41%
1.6,2.4,Cc1cccc(Sc2c([N+](=O)[O-])cc(C(F)(F)F)cc2[N+](=O)[O-])c1,7.3,Activity [4]: Toxic
3.4,–,O=[N+]([O-])c1cc(C(F)(F)F)cc([N+](=O)[O-])c1Oc1ccc(Cl)cc1Cl,–,–
98,–,Cc1cc(Sc2ccc(C(F)(F)F)cc2[N+](=O)[O-])c(Cl)cc1Cl,–,–
0.56,3.4,Cc1cc(Sc2c([N+](=O)[O-])cc(C(F)(F)F)cc2[N+](=O)[O-])c(Cl)cc1Cl,9.7,Activity [5]: Toxic; Activity (Leishmania donovani [6]): inactive; Activity (Leishmania donovani [7]): inactive; Activity (Leishmania donovani [8]): Active; Activity (Leishmania donovani [9]): Dose-dependent effect; Activity (Leishmania donovani [10]): -2%; logP [11]: 6.85
23,–,Cc1cc(Sc2c([N+](=O)[O-])cccc2[N+](=O)[O-])c(Cl)cc1Cl,–,Activity (Leishmania donovani [9]): < 20%
7.3,–,O=C(O)c1ccccc1Sc1c([N+](=O)[O-])cc(C(F)(F)F)cc1[N+](=O)[O-],–,–
1.9,5.1,COc1ccc(Sc2c([N+](=O)[O-])cc(C(F)(F)F)cc2[N+](=O)[O-])cc1,12,–
25,–,O=[N+]([O-])c1cc(C(F)(F)F)cc([N+](=O)[O-])c1Nc1ccc(Cl)cc1Cl,–,–
–,–,COc1ccc(Sc2c([N+](=O)[O-])cc(C#N)cc2[N+](=O)[O-])cc1,–,Activity (Leishmania donovani [12]): 28%
0.62,1.8,Cc1cc(Sc2c([N+](=O)[O-])cc([N+](=O)[O-])cc2C(F)(F)F)c(Cl)cc1Cl,5.2,Activity [4]: Toxic
> 200,–,Cc1cc([N+](=O)[O-])c(Sc2cc(C)c(Cl)cc2Cl)c([N+](=O)[O-])c1,–,Activity (Leishmania donovani [6]): inactive; Activity (Leishmania donovani [7]): inactive; Activity (Leishmania donovani [13]): inactive; Activity (Leishmania donovani [9]): < 20%
100,–,Cc1cc(Sc2c(C(F)(F)F)cc(C(F)(F)F)cc2C(F)(F)F)c(Cl)cc1Cl,–,–
–,–,COc1cc([C@@H]2c3cc4c(cc3[C@H](O)[C@H]3COC(=O)[C@H]23)OCO4)cc(OC)c1OC [PODOFILOX],0.023,–
35,–,O=[N+]([O-])c1cc(C(F)(F)F)cc([N+](=O)[O-])c1SC1CCCCC1,–,–
98,–,CCSc1c([N+](=O)[O-])cc(C(F)(F)F)cc1[N+](=O)[O-],–,–
88,–,Cc1cc(Sc2ccc([N+](=O)[O-])cc2)c(Cl)cc1Cl,–,–
3.3,–,O=[N+]([O-])c1cc(C(F)(F)F)cc([N+](=O)[O-])c1Sc1ccc(O)cc1,–,–
59,–,Cc1cc(Sc2ncc(C(F)(F)F)cc2[N+](=O)[O-])c(Cl)cc1Cl,–,–
1,5.8,Cc1cc(Sc2c([N+](=O)[O-])cc(C#N)cc2[N+](=O)[O-])c(Cl)cc1Cl,11,Activity [5]: Toxic; Activity (Leishmania donovani [13]): Active; Activity (Leishmania donovani [8]): Active; Activity (Leishmania donovani [14]): 90%
0.96,2.6,O=[N+]([O-])c1cc(C(F)(F)F)cc([N+](=O)[O-])c1Sc1ccccc1,6,Activity [4]: Toxic
